Source: ChEMBL document CHEMBL4152271, “Polypharmacological profile of 1,2-dihydro-2-oxo-pyridine-3-carboxamides in the endocannabinoid system” (Eur J Med Chem, 2018)
pIC50: −log10 of the molar value. The source made the active and inactive calls. The rule behind the calls is not given here.

Legend:
Monoglyceride lipase = molecular target: T1, Monoglyceride lipase (Homo sapiens, UniProt Q99685); assay: Inhibition of MAGL in human U937 cells using 2-OG containing […] as substrate preincubated for 30 mins followed by substrate addition and measured after 15 mins by liquid scintillation spectroscopic method; type: cell-based
T1 sequence (Q99685 whole entry): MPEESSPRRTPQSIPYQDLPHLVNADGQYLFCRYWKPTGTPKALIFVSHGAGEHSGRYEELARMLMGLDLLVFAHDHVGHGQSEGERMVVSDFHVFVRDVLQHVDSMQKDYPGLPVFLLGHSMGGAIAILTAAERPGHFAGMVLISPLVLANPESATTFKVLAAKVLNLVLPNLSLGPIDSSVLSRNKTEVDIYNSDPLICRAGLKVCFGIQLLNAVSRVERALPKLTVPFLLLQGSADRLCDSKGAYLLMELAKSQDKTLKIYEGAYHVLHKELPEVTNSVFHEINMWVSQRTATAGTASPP
How it was run: (§1)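 U937 cell homogenate (100 µg) in 10 mM Tris-HCl, 1 mM EDTA, pH 8, 0.1% fatty acid-free BSA. Compound at 10 µM screening concentration, 30 min at 37 °C. FAAH: 100 nM AEA with 1 nM [³H]AEA tracer. MAGL: 1 µM 2-OG with 1 nM tritiated tracer. Both 15 min at 37 °C, stopped with CHCl₃:MeOH (1:1), aqueous phase counted.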

U-251 = assay: Cytotoxicity against human U251MG cells assessed as decrease in cell viability at 0.6 to 40 uM after 48 hrs by MTT assay; type: functional, cell-based
How it was run: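 U251MG (EMEM, 10% FBS) or U937 (RPMI 1640, 10% FBS) cells plated at 4x10³/well for 24h, then exposed to compounds (0–40 µM) for 48 h at 37°C. MTT reduction, formazan read at 595 nm. Viability as % of untreated control. Five independent experiments in triplicate, mean ± SD, ANOVA with Bonferroni.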

Cannabinoid receptor 1 = Cannabinoid receptor 1 (Homo sapiens, UniProt P21554); assay: Agonist activity at CB1 receptor in human U251MG cells assessed as upregulation of MICA/B expression at 10 uM after 24 hrs by cytofluorimetric method; type: functional, cell-based
How it was run: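 U251MG glioma cells seeded at 2x10⁴ cells/cm², grown 24h, washed, then exposed to vehicle or compound in complete medium for 24 h. 2x10⁵ cells stained with PE anti-MICA/B or isotype control, 20 min at 4°C, fixed in 1% formaldehyde. Flow cytometry read-out as MFI, 3 independent experiments, mean ± SD, ANOVA with Bonferroni.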

Homo sapiens = organism: Homo sapiens; assay: Selectivity ratio of Ki for human CB1 receptor to Ki for human CB2 receptor
How it was run: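 Membranes expressing hCB1 or hCB2 (stably transfected CHO) in 50 mM Tris-HCl, 2.5 mM EDTA, 5 mM MgCl₂, 0.5% fatty acid-free BSA, pH 7.4. Incubated with compound and 0.5 nM [³H]CP55,940 for 90 min at 30 °C. Nonspecific binding with 10 µM […]. GF/B filtration, radioactivity counted, Ki derived. Mean ± SD, at least 3 experiments in triplicate.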

Cannabinoid receptor 2 = Cannabinoid receptor 2 (Homo sapiens, UniProt P34972); assay: Agonist activity at human CB2 receptor expressed in CHO cell membranes after 90 mins by [35S]GTPgammaS binding assay relative to control; type: functional
How it was run: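 Membranes (5 µg) of hCB2-expressing cells in 50 mM Tris-HCl, 3 mM MgCl₂, 0.2 mM EDTA, 100 mM NaCl, 0.5% fatty acid-free BSA, pH 7.4, with 10 µM GDP and 0.1 nM [³⁵S]GTPγS. Kept on ice, started by vehicle or compound, 90 min at 30 °C. Nonspecific binding with 10 µM GTPγS. Filtered on GF/B, radioactivity counted. At least three experiments in triplicate, mean ± SD.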

[1] = molecular target: T2, Lysophosphatidylserine lipase ABHD12 (Homo sapiens, UniProt Q8N2K0); assay: Inhibition of human ABHD12 expressed in HEK293 cells using 2-OG as substrate preincubated for 30 mins followed by substrate addition and measured after 5 mins by liquid scintillation spectroscopic method; type: cell-based
T2 sequence (Q8N2K0 whole entry): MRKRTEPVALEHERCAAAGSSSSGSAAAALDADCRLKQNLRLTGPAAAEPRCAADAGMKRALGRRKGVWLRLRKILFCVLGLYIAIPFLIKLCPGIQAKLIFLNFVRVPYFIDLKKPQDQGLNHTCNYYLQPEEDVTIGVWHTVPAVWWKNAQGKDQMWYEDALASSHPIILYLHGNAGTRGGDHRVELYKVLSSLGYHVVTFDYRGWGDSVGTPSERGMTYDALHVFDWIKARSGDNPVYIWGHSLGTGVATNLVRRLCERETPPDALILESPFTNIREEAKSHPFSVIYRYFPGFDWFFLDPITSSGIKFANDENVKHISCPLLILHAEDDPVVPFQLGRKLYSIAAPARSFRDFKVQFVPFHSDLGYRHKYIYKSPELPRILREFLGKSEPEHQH
How it was run: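 Homogenate (40 µg) of HEK293 cells stably transfected with hABHD6 or hABHD12, compound preincubated 30 min at 37 °C in […], 0.1% BSA, pH 7.6. DMSO vehicle; WWL70 10 µM or THL 20 µM as positive controls. 10 µM 2-OG added for 5 min at 37 °C, stopped with CHCl₃:MeOH. Aqueous phase counted; no-enzyme blanks and non-transfected HEK293 hydrolysis subtracted.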

[2] = molecular target: T3, Fatty-acid amide hydrolase 1 (Homo sapiens, UniProt O00519); assay: Inhibition of FAAH in human U937 cells using AEA containing [ethanolamine-1-3H]AEA as substrate preincubated for 30 mins followed by substrate addition and measured after 15 mins by liquid scintillation spectroscopic method; type: cell-based; how it was run: as §1
T3 sequence (O00519 whole entry): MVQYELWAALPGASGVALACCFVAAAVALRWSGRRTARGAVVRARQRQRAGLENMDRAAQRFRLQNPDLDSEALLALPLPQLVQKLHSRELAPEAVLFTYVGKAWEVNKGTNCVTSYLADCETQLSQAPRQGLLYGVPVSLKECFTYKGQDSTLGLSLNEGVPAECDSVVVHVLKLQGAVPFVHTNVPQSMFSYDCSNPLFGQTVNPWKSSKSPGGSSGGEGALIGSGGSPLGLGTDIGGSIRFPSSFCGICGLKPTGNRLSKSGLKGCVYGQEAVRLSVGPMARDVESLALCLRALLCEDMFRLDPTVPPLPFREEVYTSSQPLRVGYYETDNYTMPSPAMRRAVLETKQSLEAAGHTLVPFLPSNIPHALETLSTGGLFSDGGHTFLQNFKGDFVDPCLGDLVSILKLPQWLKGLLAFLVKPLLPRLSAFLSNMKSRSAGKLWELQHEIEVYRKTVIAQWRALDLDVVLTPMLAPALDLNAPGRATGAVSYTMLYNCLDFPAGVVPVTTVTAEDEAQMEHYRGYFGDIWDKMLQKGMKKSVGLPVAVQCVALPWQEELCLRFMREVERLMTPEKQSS

Sequence of Cannabinoid receptor 2 (P34972 whole entry): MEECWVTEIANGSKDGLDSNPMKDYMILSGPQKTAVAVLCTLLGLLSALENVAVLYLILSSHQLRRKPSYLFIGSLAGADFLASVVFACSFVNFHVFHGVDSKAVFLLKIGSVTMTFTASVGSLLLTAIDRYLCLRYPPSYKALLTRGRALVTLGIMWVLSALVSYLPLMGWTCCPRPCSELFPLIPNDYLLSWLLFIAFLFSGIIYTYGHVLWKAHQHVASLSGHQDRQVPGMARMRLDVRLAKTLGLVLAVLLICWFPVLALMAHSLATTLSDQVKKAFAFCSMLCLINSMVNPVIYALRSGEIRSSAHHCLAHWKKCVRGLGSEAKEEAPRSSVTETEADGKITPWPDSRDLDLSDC
Sequence of Cannabinoid receptor 1 (P21554 whole entry): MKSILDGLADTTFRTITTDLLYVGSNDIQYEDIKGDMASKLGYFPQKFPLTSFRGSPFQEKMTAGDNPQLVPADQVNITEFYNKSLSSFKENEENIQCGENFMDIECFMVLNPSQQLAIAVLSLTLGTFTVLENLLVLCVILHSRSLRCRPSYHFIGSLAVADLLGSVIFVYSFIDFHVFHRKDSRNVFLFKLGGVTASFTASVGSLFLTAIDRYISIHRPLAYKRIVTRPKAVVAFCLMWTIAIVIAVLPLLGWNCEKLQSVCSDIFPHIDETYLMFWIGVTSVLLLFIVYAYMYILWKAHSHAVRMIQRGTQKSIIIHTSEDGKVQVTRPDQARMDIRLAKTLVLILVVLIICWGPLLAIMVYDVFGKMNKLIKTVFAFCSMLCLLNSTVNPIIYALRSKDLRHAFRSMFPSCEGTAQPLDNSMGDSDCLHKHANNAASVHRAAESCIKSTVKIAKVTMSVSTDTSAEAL

Compound | pIC50 (Monoglyceride lipase) | Activity (U-251) | Activity (Cannabinoid receptor 1) | Ratio Ki (Homo sapiens) | Emax (Cannabinoid receptor 2) [%] | pIC50 [1] | pIC50 [2]
Cc1c(Br)cn(Cc2ccc(F)cc2)c(=O)c1C(=O)NC1CCCCCC1 | < 5.00 | inactive | Active | 0.65 | 134 | 5.68 | 5.64
COc1ccc(-c2cn(Cc3ccc(F)cc3)c(=O)c(C(=O)NC3CCCCCC3)c2C)cc1 | < 5.00 | inactive | Active | 2 to 54 | 99 | < 5.00 | 5.89
Cc1c(Br)cnc(OCc2ccc(F)cc2)c1C(=O)NC1CCCCCC1 | < 5.00 | inactive | Active | 0.18 | 125 | < 5.00 | < 5.00
